Activity calls are given as the source filed them. The rule behind the calls is not given here.
How the values were obtained:
Rattus norvegicus [1] = test: Brain Concentration of 7,8-di-OH-DPAT after 15(umol/kg) sc administration with tropolone pretreatment in rat cerebellum; assay type: functional, organism-based
Procedure, shortened: (§1)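 Male Wistar rats dosed sc in the neck with compound in saline (1 mL/kg), with or without tropolone pretreatment. Killed by decapitation 45 min later; striatum, cerebellum and cortex dissected and frozen at -80 °C. Perchloric acid extracts purified over Sephadex G10 and the formic acid eluate analysed by reversed-phase HPLC with electrochemical detection. Mean ± SEM, n = 4.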

Rattus norvegicus [2] = test: Brain Concentration of 7,8-di-OH-DPAT after 15(umol/kg) sc administration without tropolone pretreatment in rat cortex; assay type: functional, organism-based; procedure, shortened: as §1
Rattus norvegicus [3] = species: Rattus norvegicus; test: Effect on 5-HTP accumulation in hemispheres of rat.; assay type: functional
Rattus norvegicus [4] = test: Brain Concentration at 15(umol/kg, sc) with tropolone pretreatment in rat striatum; assay type: functional, organism-based; procedure, shortened: as §1
Rattus norvegicus [5] = species: Rattus norvegicus; test: Effect on 5-HTP accumulation in limbic system of rat.; assay type: functional
Rattus norvegicus [6] = test: Brain Concentration of 7,8-di-OH-DPAT after 15(umol/kg) sc administration with tropolone pretreatment in rat striatum; assay type: functional, organism-based; procedure, shortened: as §1
Rattus norvegicus [7] = species: Rattus norvegicus; test: Effect on dopamine accumulation in hemispheres of rat; Inactive; assay type: functional, organism-based
Rattus norvegicus [8] = species: Rattus norvegicus; test: Effect on 5-HTP accumulation in striatum of rat.; assay type: functional
Rattus norvegicus [9] = test: Brain Concentration at 15(umol/kg, sc) with tropolone pretreatment in rat cerebellum; assay type: functional, organism-based; procedure, shortened: as §1
Rattus norvegicus [10] = test: Brain Concentration of 7,8-di-OH-DPAT after 15(umol/kg) sc administration without tropolone pretreatment in rat cerebellum; assay type: functional, organism-based; procedure, shortened: as §1
Rattus norvegicus [11] = test: Brain Concentration at 15(umol/kg, sc) without tropolone pretreatment in rat cerebellum; assay type: functional, organism-based; procedure, shortened: as §1
Rattus norvegicus [12] = test: Brain Concentration at 15(umol/kg, sc) without tropolone pretreatment in rat striatum; assay type: functional, organism-based; procedure, shortened: as §1
Rattus norvegicus [13] = test: Brain Concentration of 7,8-di-OH-DPAT after 15(umol/kg) sc administration without tropolone pretreatment in rat striatum; assay type: functional, organism-based; procedure, shortened: as §1
Rattus norvegicus [14] = test: Brain Concentration at 15(umol/kg, sc) without tropolone pretreatment in rat cortex; assay type: functional, organism-based; procedure, shortened: as §1
Rattus norvegicus [15] = test: Brain Concentration of 7,8-di-OH-DPAT after 15(umol/kg) sc administration with tropolone pretreatment in rat cortex; assay type: functional, organism-based; procedure, shortened: as §1
Rattus norvegicus [16] = species: Rattus norvegicus; test: Effect on dopamine accumulation in limbic system of rat; Inactive; assay type: functional, organism-based
Rattus norvegicus [17] = test: Brain Concentration at 15(umol/kg, sc) with tropolone pretreatment in rat cortex; assay type: functional, organism-based; procedure, shortened: as §1
Rattus norvegicus [18] = species: Rattus norvegicus; test: Effect on dopamine accumulation in striatum of rat; Inactive; assay type: functional, organism-based
Rattus norvegicus [19] = species: Rattus norvegicus; test: Effect on dopamine accumulation in limbic system of rat.; assay type: functional
Rattus norvegicus [20] = test: post-synaptic effect was assayed by the increase in locomotor activity (reserpine pretreatment), at 12.5 umol/kg; assay type: functional
Procedure, shortened: (§2)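 Male Sprague-Dawley rats pretreated sc in the neck with reserpine (5 mg/kg), then given the compound sc in the neck (n = 4). Placed singly in motility meters immediately after dosing; locomotor counts accumulated over 0–30 min. Student's t test.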

Rattus norvegicus [21] = species: Rattus norvegicus; test: Effect on dopamine accumulation in striatum of rat.; assay type: functional
Rattus norvegicus [22] = species: Rattus norvegicus; test: Apparent kinetic constant(Km) for the O-Methylation on crude rat liver microsomes.; assay type: functional, organism-based
Rattus norvegicus [23] = species: Rattus norvegicus; test: Apparent kinetic constant(Vmax) for the O-Methylation on crude rat liver microsomes at 1 mg of protein; assay type: functional
[24] = Ratio of Km to that Vmax in crude rat liver microsomes was determined; conditions: Microsome
Rattus norvegicus [25] = test: post-synaptic effect was assayed by the increase in locomotor activity (reserpine pretreatment), at 0.25 umol/kg; assay type: functional; procedure, shortened: as §2
Rattus norvegicus [26] = species: Rattus norvegicus; test: Effect on 5-HTP accumulation in striatum of rat; Inactive; assay type: functional, organism-based
Rattus norvegicus [27] = species: Rattus norvegicus; test: Effect on 5-HTP accumulation in limbic system of rat; Inactive; assay type: functional, organism-based
Rattus norvegicus [28] = species: Rattus norvegicus; test: Effect on 5-HTP accumulation in hemispheres of rat; Inactive; assay type: functional, organism-based
Rattus norvegicus [29] = species: Rattus norvegicus; test: Effect on dopamine accumulation in hemispheres of rat.; assay type: functional
Rattus norvegicus [30] = test: post-synaptic effect was assayed by the increase in locomotor activity (reserpine pretreatment), at 3.15 umol/kg; assay type: functional; procedure, shortened: as §2
Rattus norvegicus [31] = test: Brain Concentration at 25 (umol/kg, sc) with tropolone pretreatment in rat cerebellum; assay type: functional, organism-based; procedure, shortened: as §1
Rattus norvegicus [32] = test: Brain Concentration at 25 (umol/kg, sc) with tropolone pretreatment in rat cortex; assay type: functional, organism-based; procedure, shortened: as §1
Rattus norvegicus [33] = test: Brain Concentration of 5,6-di-OH-DPAT after 25 (umol/kg) sc administration without tropolone pretreatment in rat striatum; assay type: functional, organism-based; procedure, shortened: as §1
Rattus norvegicus [34] = species: Rattus norvegicus; test: Apparent kinetic constant(Vmax) for the aromatic hydroxylation on crude rat liver microsomes at 1 mg of protein; assay type: functional
Procedure, shortened: (§3)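 Crude rat liver microsomes (0.5 mg protein/mL) were incubated with substrate at 37 °C for 3 min in 0.1 M Tris, pH 7.4, with 0.1 mM NADPH and MgCl₂. The reaction was stopped with perchloric acid. Catechol products in the supernatant were measured by HPLC with electrochemical detection. Apparent Km and Vmax came from Lineweaver-Burk plots of 3–4 substrate concentrations, each run in triplicate.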

Rattus norvegicus [35] = test: Brain Concentration of 5,6-di-OH-DPAT after 25 (umol/kg) sc administration without tropolone pretreatment in rat cerebellum; assay type: functional, organism-based; procedure, shortened: as §1
Rattus norvegicus [36] = test: Brain Concentration at 25 (umol/kg, sc) without tropolone pretreatment in rat cortex; assay type: functional, organism-based; procedure, shortened: as §1
Rattus norvegicus [37] = test: Brain Concentration at 25 (umol/kg, sc) with tropolone pretreatment in rat striatum; assay type: functional, organism-based; procedure, shortened: as §1
Rattus norvegicus [38] = test: Brain Concentration of 5,6-di-OH-DPAT after 25 (umol/kg) sc administration with tropolone pretreatment in rat cerebellum; assay type: functional, organism-based; procedure, shortened: as §1
Rattus norvegicus [39] = test: Brain Concentration at 25 (umol/kg, sc) without tropolone pretreatment in rat cerebellum; assay type: functional, organism-based; procedure, shortened: as §1
Rattus norvegicus [40] = test: Brain Concentration at 25 (umol/kg, sc) without tropolone pretreatment in rat striatum; assay type: functional, organism-based; procedure, shortened: as §1
Rattus norvegicus [41] = test: Brain Concentration of 5,6-di-OH-DPAT after 25 (umol/kg) sc administration without tropolone pretreatment in rat cortex; assay type: functional, organism-based; procedure, shortened: as §1
Rattus norvegicus [42] = test: Brain Concentration of 5,6-di-OH-DPAT after 25 (umol/kg) sc administration with tropolone pretreatment in rat striatum; assay type: functional, organism-based; procedure, shortened: as §1
Rattus norvegicus [43] = test: Brain Concentration of 5,6-di-OH-DPAT after 25 (umol/kg) sc administration with tropolone pretreatment in rat cortex; assay type: functional, organism-based; procedure, shortened: as §1
Rattus norvegicus [44] = species: Rattus norvegicus; test: Apparent kinetic constant(Km) for the aromatic hydroxylation on crude rat liver microsomes.; assay type: functional, organism-based; procedure, shortened: as §3

Compound | ED50 (Rattus norvegicus [3]) | ED50 (Rattus norvegicus [5]) | ED50 (Rattus norvegicus [7]) | ED50 (Rattus norvegicus [8]) | ED50 (Rattus norvegicus [19]) | ED50 (Rattus norvegicus [21]) | Km (Rattus norvegicus [22]) | Vmax (Rattus norvegicus [23]) | Ratio [24] | ED50 (Rattus norvegicus [26]) | ED50 (Rattus norvegicus [27]) | ED50 (Rattus norvegicus [28]) | further results
CCCN(CCC)C1CCc2cccc(O)c2C1 (configuration not stated) [8-OH-DPAT] | 0.068 µmol/kg | 0.048 µmol/kg | inactive | 0.045 µmol/kg |  |  |  |  |  |  |  |  | Concentration (Rattus norvegicus [1]): 0.54 nM/g; Concentration (Rattus norvegicus [2]): 0.64 nM/g; Concentration (Rattus norvegicus [4]): 12.3 nM/g; Concentration (Rattus norvegicus [6]): 0.58 nM/g; Concentration (Rattus norvegicus [9]): 9 nM/g; Concentration (Rattus norvegicus [10]): 0.5 nM/g; Concentration (Rattus norvegicus [11]): 8.1 nM/g; Concentration (Rattus norvegicus [12]): 10.3 nM/g; Concentration (Rattus norvegicus [13]): 0.65 nM/g; Concentration (Rattus norvegicus [14]): 10.7 nM/g; Concentration (Rattus norvegicus [15]): 0.7 nM/g; ED50 (Rattus norvegicus [16]): inactive; Concentration (Rattus norvegicus [17]): 13.2 nM/g; ED50 (Rattus norvegicus [18]): inactive
CCCN(CCC)C1CCc2ccc(O)c(OC)c2C1 (configuration not stated) | 1.62 µmol/kg | 1.49 µmol/kg | inactive | 2.06 µmol/kg | 0.314 µmol/kg | 0.35 µmol/kg |  |  |  |  |  |  | Motor activity (Rattus norvegicus [20]): <149
CCCN(CCC)C1CCc2c(ccc(O)c2O)C1 (configuration not stated) |  |  | inactive |  | 0.007 µmol/kg | 0.007 µmol/kg | 80 µM | 400 pM/min | 5000 | inactive | inactive | inactive | Motor activity (Rattus norvegicus [25]): <529
CCCN(CCC)C1CCc2ccc(O)c(O)c2C1 (configuration not stated) | 1.05 µmol/kg | 1.53 µmol/kg |  | 1.39 µmol/kg | 0.986 µmol/kg | 0.977 µmol/kg | 2400 µM | 280 pM/min | 117 |  |  |  | ED50 (Rattus norvegicus [29]): 1.75 µmol/kg; Motor activity (Rattus norvegicus [30]): <31
CCCN(CCC)C1CCc2cccc(OC)c2C1 (configuration not stated) | 0.23 µmol/kg | 0.34 µmol/kg |  | 0.29 µmol/kg |  |  |  |  |  |  |  |  | ED50 (Rattus norvegicus [16]): inactive; ED50 (Rattus norvegicus [18]): inactive
CCCN(CCC)[C@@H]1CCc2ccc(O)cc2C1 |  |  | inactive |  | 0.18 µmol/kg | 0.17 µmol/kg |  |  |  | inactive | inactive | inactive | 
CCCN(CCC)C1CCc2c(O)cccc2C1 (configuration not stated) [5-OH-DPAT] |  |  | inactive |  | 0.011 µmol/kg | 0.009 µmol/kg |  |  | 19600 | inactive | inactive | inactive | Concentration (Rattus norvegicus [31]): 9.4 nM/g; Concentration (Rattus norvegicus [32]): 12.7 nM/g; Concentration (Rattus norvegicus [33]): 0.2 nM/g; Vmax (Rattus norvegicus [34]): 1180 pM/min; Concentration (Rattus norvegicus [35]): 0.08 nM/g; Concentration (Rattus norvegicus [36]): 12.1 nM/g; Concentration (Rattus norvegicus [37]): 11.9 nM/g; Concentration (Rattus norvegicus [38]): 0.3 nM/g; Concentration (Rattus norvegicus [39]): 8.5 nM/g; Concentration (Rattus norvegicus [40]): 10.8 nM/g; Concentration (Rattus norvegicus [41]): 0.08 nM/g; Concentration (Rattus norvegicus [42]): 0.43 nM/g; Concentration (Rattus norvegicus [43]): 0.37 nM/g; Km (Rattus norvegicus [44]): 60 µM
CCCN1CCC[C@@H](c2ccc(O)c(O)c2)C1 |  |  |  |  |  |  | 77 µM | 37000 pM/min |  |  |  |  | 
CCCN(CCC)C1CCc2c(cccc2OC)C1 (configuration not stated) |  |  | inactive |  | 0.013 µmol/kg | 0.018 µmol/kg |  |  |  | inactive | inactive | inactive | 
CCCN(CCC)C1CCc2c(ccc(O)c2OC)C1 (configuration not stated) |  |  | inactive |  | 0.16 µmol/kg | 0.125 µmol/kg |  |  |  | inactive | inactive | inactive | Motor activity (Rattus norvegicus [20]): <204
